Bioassay records: PubChem BioAssay, several laboratories
RBBP9 inh = human RBBP9 hydrolase inhibition. O75884. recombinant RBBP9, FP-Rh probe fluorescence polarization. inhibition, % at 7.94 µM. 220,000 compounds, 0.2% hits. AID 1515;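 active means inhibition above the campaign mean of all tested compounds plus 3 SD, cut at about 14% in these data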
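System: RBBP9 protein / Quantity: 2.5 µM RBBP9 dispensing solution, before mixing / Also added: Serine-hydrolase probe FP-Rh, 375 nM pre-mixing / Dosing: 7.94 µM single dose, 0.794% DMSO / Timing: enzyme-compound preincubation 30 min, then probe labeling 45 min, 25 °C / Signal: FP readout at 525/598 nm / Controls: DMSO-treated enzyme wells and wells lacking RBBP9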
Runt-SMMHC FRET = inhibitors of human RUNX1 Runt domain binding to CBFb-SMMHC; Cerulean-Runt/Venus-CBFb-SMMHC FRET ratio 530/480, 1 h; 220,000 compounds, 0.74% hits; Q01196+Q13951; inhibition, % at 20 µM;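 active means mean inhibition across duplicate retests at 20 µM reaching about 50%, limit read from the data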;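 further: inhibitors lower the FRET ratio by blocking Runt binding to CBFb-SMMHC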
Runt-CBFb FRET = blocks binding of human RUNX1 Runt domain to CBFb; Cerulean-Runt/Venus-CBFb FRET ratio 530/480, 1 h; inhibition, % at 20 µM; 220,000 compounds, 0.46% hits; AID 1496;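 active means inhibition over about 50% at 20 µM in the single-dose screen, limit read from the data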
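Measured by: fluorescence energy transfer, 422 nm excitation, 530/480 nm emission; Assay system: Cerulean-Runt domain; Medium: Tris pH 7.5 buffer with BSA; Measure: loss of energy transfer signal; Controls: 5 µM unlabeled CBFb as full-inhibition high control; Incubation: protein complex preformed 1 h, compound exposure 1 h, room temperature, dark.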
Hck Nef HTS = blocks Nef-activated human Hck kinase; P08631; Recombinant Hck-YEEI plus Nef, Z-Lyte FRET kinase assay; inhibition, % at 20 µM; 220,000 compounds, 0.68% hits; AID 463187;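 active means Hck-Nef kinase inhibition above about 50%, limit read from the data; inactive means inhibition below that limit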
Target sequence (P08631 whole entry, looked up): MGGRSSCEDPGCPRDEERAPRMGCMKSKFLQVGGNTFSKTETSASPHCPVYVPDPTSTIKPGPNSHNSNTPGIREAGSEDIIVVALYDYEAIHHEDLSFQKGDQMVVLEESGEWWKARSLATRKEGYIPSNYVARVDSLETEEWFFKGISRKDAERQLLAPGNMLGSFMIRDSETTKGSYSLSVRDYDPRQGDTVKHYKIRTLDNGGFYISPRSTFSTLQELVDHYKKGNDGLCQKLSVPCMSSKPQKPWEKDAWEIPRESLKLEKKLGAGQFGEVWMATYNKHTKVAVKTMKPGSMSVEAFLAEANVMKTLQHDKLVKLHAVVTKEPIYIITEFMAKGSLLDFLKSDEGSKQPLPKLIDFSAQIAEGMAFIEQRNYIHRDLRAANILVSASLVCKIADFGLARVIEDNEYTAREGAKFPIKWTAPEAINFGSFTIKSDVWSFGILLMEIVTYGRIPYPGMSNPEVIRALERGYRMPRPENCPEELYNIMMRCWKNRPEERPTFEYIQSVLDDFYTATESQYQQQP
RanGTP-Impb inh = inhibitors of RanGTP-importin-beta interaction, primary screen, biochemical, FRET, CFP-Ran, YFP-importin-beta, homogeneous; cell-free CFP-Ran/YFP-importin-beta FRET ratio; inhibition, % (concentration not given with the values); 300,000 compounds, 1.1% hits; AID 2216;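 active means more than half of the replicate wells show a fall in the fluorescence ratio signal beyond about 16%, limit read from the data, passing the limit was not always enough; inconclusive means exactly half of the replicate wells pass the set limit; inactive means fewer than half of replicates pass the limit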
M18AAP inhibitor = PfM18AAP enzyme inhibition | 290,000 compounds, 1.2% hits | recombinant PfM18AAP, H-Glu-NHMec fluorogenic cleavage | inhibition, % at 7.35 µM | AID 1822;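 active means inhibition above the campaign mean inhibition over all tested compounds plus 3 SD, cut at about 28% in these data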
Each line names hits and unclear results; the compound was inactive in the other large screens. Compounds with a hit are over-represented: about 2.9% of the library has one in this group of screens.

Oc1ccccc1/C=N/NC(=S)NC1CC2C=CC1C2 (stereo unspecified)	none
CCOC(=O)/C(C#N)=C1/C=CN(c2ccccc2)C=N1	none
Cc1ccc(COc2ccccc2C(=S)N2CCCC2)cc1	M18AAP inhibitor 28.2
COc1ccccc1N1CCN(C(=O)c2ccc3nc(-c4ccco4)c(-c4ccco4)nc3c2)CC1	RanGTP-Impb inh 33.4
O=c1c2c3c(sc2n2c(=S)[nH]nc2n1-c1ccccc1)CCC3	none
COc1ccc(/C(O)=C/c2nc3ccccc3n(-c3ccccc3)c2=O)cc1	RanGTP-Impb inh 47
O=Cc1c(N2CCN(CCO)CC2)nc2ccccn2c1=O	RanGTP-Impb inh 78.9 (no result: RBBP9 inh, Runt-SMMHC FRET, Runt-CBFb FRET, Hck Nef HTS)
COCCCN(Cc1ccco1)C(=O)c1cc2c(s1)-c1ccc(Cl)cc1S(=O)(=O)C2	none (no result: RBBP9 inh, Runt-SMMHC FRET, Runt-CBFb FRET, Hck Nef HTS)
CCOC(=O)CNc1c(-c2ccc(Cl)cc2)nc2cnccn12	RanGTP-Impb inh 33.3
N#CC1=C2SCN(Cc3ccco3)CN2C(=O)CC1c1ccccc1F (stereo unspecified)	none
CCOc1ccc2[nH]c3ncccc3c(=O)c2c1	RanGTP-Impb inh 34.3 (no result: RBBP9 inh, Runt-SMMHC FRET, Runt-CBFb FRET, Hck Nef HTS)
COc1ccc(Nc2cc(Cl)nc(N)n2)cc1OC	RanGTP-Impb inh 18.2
O=Cc1c(N2CCN(c3ccccc3)CC2)nc2ccccn2c1=O	none
Cc1cc(C)n(-c2nc3ccccc3nc2Nc2ccc3[nH]c(=O)[nH]c3c2)n1	RanGTP-Impb inh 31.8
CCn1c(C)nc2cc(C(=O)NNC(=O)Nc3ccc(Cl)cc3)ccc21	none
CCOC(=O)Nc1ccc(C(=O)c2ccncc2)cc1	none (no result: RBBP9 inh, Runt-SMMHC FRET, Runt-CBFb FRET, Hck Nef HTS)
Cn1nnc2ccccc2c1=O	none
CCC(=O)Nc1cc(-c2cc3ccccc3oc2=O)ccc1OC	none
O=C(c1cc2c(=O)n3ccccc3nc2s1)N1CCOCC1	none
O=C(CN1C(=O)S/C(=C\c2ccc(F)cc2)C1=O)NC1C=CS(=O)(=O)C1 (stereo unspecified)	RanGTP-Impb inh 15.5 (no result: RBBP9 inh, Runt-SMMHC FRET, Runt-CBFb FRET, Hck Nef HTS)
CCOc1ccc(NC(=O)/C(C#N)=C/c2cn(CC(=O)O)c3ccccc23)cc1	none (no result: RBBP9 inh, Runt-SMMHC FRET, Runt-CBFb FRET, Hck Nef HTS)
O=c1c2ccccc2nc(N/N=C/c2c(O)ccc3ccccc23)n1O	M18AAP inhibitor 30.4
CCCCCNc1nc2sc3c(c2c(=O)n1-c1cccc(Cl)c1)CCN(C)C3	Runt-SMMHC FRET 103, RanGTP-Impb inh 44
CC(C)N1CCc2c(sc(NC(=O)c3ccc(S(=O)(=O)N4CCc5ccccc54)cc3)c2C(N)=O)C1	RanGTP-Impb inh 90
CC1CCN(S(=O)(=O)c2ccc3c(c2)N(CC(=O)NCCCN2CCCCC2)C(=O)CS3)CC1	none (no result: RBBP9 inh, Runt-SMMHC FRET, Runt-CBFb FRET, Hck Nef HTS)
CCCOc1ccc([C@@H]2C3CN(C(=O)OCC)CC=C3C(C#N)=C(N)C2(C#N)C#N)cc1OC (stereo partly specified)	none
CC1=NN(C(C#N)c2ccccc2C)C(C)(C)C1 (stereo unspecified)	Runt-CBFb FRET 75.3
COC(=O)c1cc(S(=O)(=O)N2CCN(c3ccccc3)CC2)c[nH]1	RanGTP-Impb inh 29.1 (no result: RBBP9 inh, Runt-SMMHC FRET, Runt-CBFb FRET, Hck Nef HTS)
Cc1ccc(CN2CCN(C(=O)CCN3C(=O)c4ccccc4C3=O)CC2)cc1	Runt-CBFb FRET 108
CC(C)CCSc1cc(NCCO)c([N+](=O)[O-])c2nonc12	none
N#CC(C(=O)OC1CCCCC1)c1nc2ccccc2nc1N1CCCCC1 (stereo unspecified)	RanGTP-Impb inh 16.7
CCOc1ccc(CCNC(=O)COC(=O)C2=NNC(=O)CC2)cc1OCC	none (no result: RBBP9 inh, Runt-SMMHC FRET, Runt-CBFb FRET, Hck Nef HTS, M18AAP inhibitor)
O=C(Nc1cccn(Cc2c(F)cccc2Cl)c1=O)NC1CCCCC1	M18AAP inhibitor 28
O=C(O)c1cccc(-n2cccc2/C=C2\NC(=O)N(Cc3ccc(F)cc3)C2=O)c1	none
CSc1cccc(N2CC(C(=O)Nc3ccccc3N3CCCC3)CC2=O)c1 (stereo unspecified)	none (no result: RBBP9 inh, Runt-SMMHC FRET, Runt-CBFb FRET, Hck Nef HTS, M18AAP inhibitor)
Cc1ccc(NC(=O)CCC(=O)N/N=C/c2ccc([N+](=O)[O-])o2)cc1C	RanGTP-Impb inh 21.4
COC(=O)C(C)N1C(=O)S/C(=C\c2ccc(-c3ccc(C(=O)O)cc3C)o2)C1=O (stereo unspecified)	RanGTP-Impb inh 17 (no result: RBBP9 inh, Runt-SMMHC FRET, Runt-CBFb FRET, Hck Nef HTS)
